Measurements published in ChEMBL document CHEMBL3272302, “Synthesis and evaluation of alpha-hydroxythiol esters as antitumor agents and glyoxalase I inhibitors” (J Med Chem, 1977).

Assays:
Mus musculus [1] = experiment: Toxicity in BDF1 mouse allografted with mouse L1210 cells at 200 mg/kg, ip administered on day 1, 5, and 9; format: organism-based; parameters: dose 200 mg/kg, route intraperitoneal; settings: in vivo
In short: (§1)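 BDF1 mice implanted ip on day 0 with L1210 lymphoid leukemia cells. Compound given ip as a suspension in saline, saline with Tween 80, or Klucel (HPC), with injections every fourth day. Multiple dose levels 400, 200 and 100 mg/kg; three- or six-mouse groups. Toxicity scored as survivors per animals started, recorded on day 5.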

L1210 [2] = experiment: Antitumor activity against mouse L1210 cells allografted in BDF1 mouse assessed as increase in host survival days at 200 mg/kg, ip administered on day 1, 5, and 9 relative to control; format: functional; settings: route intraperitoneal
In short: (§2)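 L1210 lymphoid leukemia cells were implanted ip in BDF1 mice on day 0. Compounds were given ip as suspensions in saline, saline with Tween 80, or Klucel (hydroxypropylcellulose). Injections were repeated every fourth day at the same dose. Groups had three or six mice, and controls received vehicle only. The read-out was mean survival time in days for treated and control animals.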

[3] = molecular target: Lactoylglutathione lyase (Saccharomyces cerevisiae); experiment: Competitive inhibition of yeast glyoxalase-1 using methylglyoxal and glutathione as substrate by Lineweaver-Burk plot analysis
[4] = molecular target: Lactoylglutathione lyase (Saccharomyces cerevisiae); experiment: Inhibition of yeast glyoxalase-1 using methylglyoxal and glutathione as substrate; settings: read-out: I50
L1210 [5] = experiment: Antitumor activity against mouse L1210 cells allografted in BDF1 mouse assessed as increase in host survival time at 200 mg/kg, ip administered on day 1, 5, and 9 relative to control; format: functional; settings: route intraperitoneal
In short: (§3)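 BDF1 mice received ip L1210 lymphoid leukemia cells on day 0. Compounds were then given ip in saline, saline/Tween 80, or Klucel vehicle, repeated every fourth day at a fixed dose from the 400, 200, 100 mg/kg series. Assays used three or six mice, with vehicle-treated controls. T/C % is treated over control mean survival time, expressed as percent.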

L1210 [6] = experiment: Antitumor activity against mouse L1210 cells allografted in BDF1 mouse assessed as increase in host survival time at 100 mg/kg, ip administered on day 1, 5, and 9 relative to control; format: functional; settings: route intraperitoneal; in short: as §3
L1210 [7] = experiment: Antitumor activity against mouse L1210 cells allografted in BDF1 mouse assessed as increase in host survival days at 100 mg/kg, ip administered on day 1, 5, and 9 relative to control; format: functional; settings: route intraperitoneal; in short: as §2
Mus musculus [8] = experiment: Toxicity in BDF1 mouse allografted with mouse L1210 cells at 100 mg/kg, ip administered on day 1, 5, and 9; format: organism-based; parameters: dose 100 mg/kg, route intraperitoneal; settings: in vivo; in short: as §1
L1210 [9] = experiment: Antitumor activity against mouse L1210 cells allografted in BDF1 mouse assessed as increase in host survival days at 100 mg/kg, ip administered on day 2 and 6 relative to control; format: functional; settings: route intraperitoneal; in short: as §2
Mus musculus [10] = experiment: Toxicity in BDF1 mouse allografted with mouse L1210 cells at 100 mg/kg, ip administered on day 2 and 6; format: organism-based; parameters: dose 100 mg/kg, route intraperitoneal; settings: in vivo; in short: as §1
L1210 [11] = experiment: Antitumor activity against mouse L1210 cells allografted in BDF1 mouse assessed as increase in host survival time at 100 mg/kg, ip administered on day 2 and 6 relative to control; format: functional; settings: route intraperitoneal; in short: as §3
L1210 [12] = experiment: Antitumor activity against mouse L1210 cells allografted in BDF1 mouse assessed as increase in host survival days at 400 mg/kg, ip administered on day 1 relative to control; format: functional; settings: route intraperitoneal
Mus musculus [13] = experiment: Toxicity in BDF1 mouse allografted with mouse L1210 cells at 400 mg/kg, ip administered on day 1; format: organism-based; parameters: dose 400 mg/kg, route intraperitoneal; settings: in vivo; in short: as §1
L1210 [14] = experiment: Antitumor activity against mouse L1210 cells allografted in BDF1 mouse assessed as increase in host survival time at 400 mg/kg, ip administered on day 1 relative to control; format: functional; settings: route intraperitoneal
Mus musculus [15] = experiment: Toxicity in BDF1 mouse allografted with mouse L1210 cells at 100 mg/kg, ip administered on day 1; format: organism-based; parameters: dose 100 mg/kg, route intraperitoneal; settings: in vivo; in short: as §1
L1210 [16] = experiment: Antitumor activity against mouse L1210 cells allografted in BDF1 mouse assessed as increase in host survival days at 100 mg/kg, ip administered on day 1 relative to control; format: functional; settings: route intraperitoneal
L1210 [17] = experiment: Antitumor activity against mouse L1210 cells allografted in BDF1 mouse assessed as increase in host survival time at 100 mg/kg, ip administered on day 1 relative to control; format: functional; settings: route intraperitoneal
Mus musculus [18] = experiment: Toxicity in BDF1 mouse allografted with mouse L1210 cells at 200 mg/kg, ip administered on day 2 and 6; format: organism-based; parameters: dose 200 mg/kg, route intraperitoneal; settings: in vivo; in short: as §1
L1210 [19] = experiment: Antitumor activity against mouse L1210 cells allografted in BDF1 mouse assessed as increase in host survival days at 200 mg/kg, ip administered on day 2 and 6 relative to control; format: functional; settings: route intraperitoneal; in short: as §2
L1210 [20] = experiment: Antitumor activity against mouse L1210 cells allografted in BDF1 mouse assessed as increase in host survival time at 200 mg/kg, ip administered on day 2 and 6 relative to control; format: functional; settings: route intraperitoneal; in short: as §3

O=C(SCc1ccccc1)C(O)c1ccccc1 (stereo not given) was tested, and the Activity (Mus musculus [1]) was “Toxic”, the T/C (L1210 [2]) was 100% and the Ki [3] was 6.3 mM. For the same compound, the IC50 [4] was 8.1 mM and the Time (L1210 [5]) was 10.7 days.
For CCCCOC(=O)CSC(=O)C(O)c1ccccc1 (stereo not given), the Time (L1210 [6]) was 10.2 days, the T/C (L1210 [7]) was 105% and the Ki [3] was 34.7 mM. For the same compound, the IC50 [4] was 44.5 mM and the Activity (Mus musculus [8]) was “Toxic”.
In the case of CCCCSC(=O)C(C)O (stereo not given), the T/C (L1210 [9]) is reported as 99%, the Ki [3] is reported as 12.9 mM and the IC50 [4] is reported as 16.5 mM. For the same compound, the Activity (Mus musculus [10]) was “Toxic” and the Time (L1210 [11]) was 10 days.
In the case of COC(=O)CCSC(=O)C(O)c1ccccc1 (stereo not given), the T/C (L1210 [12]) is reported as 105%, the Activity (Mus musculus [13]) is reported as “Toxic” and the Ki [3] is reported as 38.6 mM. For the same compound, the IC50 [4] was 49.6 mM and the Time (L1210 [14]) was 9.8 days.
In the case of CCCCSC(=O)C(O)c1ccccc1 (stereo not given), the Activity (Mus musculus [15]) is reported as “Toxic”, the T/C (L1210 [16]) is reported as 105% and the Ki [3] is reported as 29.6 mM. The Time (L1210 [17]) was 9.8 days and the IC50 [4] was 37.8 mM.
With COC(=O)CSC(=O)C(O)c1ccccc1 (stereo not given) the Activity (Mus musculus [1]) was “Toxic”, the T/C (L1210 [2]) was 103% and the Ki [3] was 8.2 mM. The IC50 [4] was 10.5 mM and the Time (L1210 [5]) was 10.5 days.
In the case of CC(O)C(=O)SCc1ccccc1 (stereo not given), the Activity (Mus musculus [18]) is reported as “Toxic”, the Ki [3] is reported as 5.5 mM and the T/C (L1210 [19]) is reported as 98%. It also gave a Time (L1210 [20]) of 10.3 days and an IC50 [4] of 7.1 mM.
